Data: ChEMBL document CHEMBL1122510, “Actinidin hydrolysis of substituted-phenyl hippurates: a quantitative structure-activity relationship and graphics comparison with hydrolysis by papain” (J Med Chem, 1984)

Test: Michaelis constant for Actinidin-catalyzed hydrolysis
Format: ADME
Procedure, shortened: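 Actinidin purified in-house from kiwi fruit, stored as crystal suspension in 0.1 M sodium phosphate pH 6 with 20% ammonium sulfate; diluted, activated with aqueous DTE (~15 mg/mL), then diluted in 0.1 M sodium phosphate pH 6.0. Substituted-phenyl hippurate added in CH3CN to enzyme-buffer at 25 °C; initial hydrolysis rates read spectrophotometrically at ≥8 substrate concentrations.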

Row | Structure (SMILES) | Log 1/Km
1 | CC(=O)Nc1cccc(OC(=O)CNC(=O)c2ccccc2)c1 | 3.18
2 | O=C(CNC(=O)c1ccccc1)Oc1ccc(F)cc1 | 2.72
3 | CC(C)(C)c1cccc(OC(=O)CNC(=O)c2ccccc2)c1 | 3.66
4 | N#Cc1ccc(OC(=O)CNC(=O)c2ccccc2)cc1 | 3.62
5 | NS(=O)(=O)c1cccc(OC(=O)CNC(=O)c2ccccc2)c1 | 3.42
6 | Cc1ccc(OC(=O)CNC(=O)c2ccccc2)cc1 | 2.95
7 | NC(=O)c1cccc(OC(=O)CNC(=O)c2ccccc2)c1 | 3.15
8 | Nc1ccc(OC(=O)CNC(=O)c2ccccc2)cc1 | 2.55
9 | O=C(CNC(=O)c1ccccc1)Oc1cccc(Cl)c1 | 3.63
10 | O=C(CNC(=O)c1ccccc1)Oc1cc(Cl)cc(Cl)c1 | 3.84
11 | O=C(CNC(=O)c1ccccc1)Oc1ccccc1 | 2.77
12 | O=C(CNC(=O)c1ccccc1)Oc1cccc([N+](=O)[O-])c1 | 3.53
13 | O=C(CNC(=O)c1ccccc1)Oc1cc(Cl)c(Cl)c(Cl)c1 | 4.01
14 | Cc1cc(C)cc(OC(=O)CNC(=O)c2ccccc2)c1 | 3.37
15 | CC(=O)c1ccc(OC(=O)CNC(=O)c2ccccc2)cc1 | 3.47
16 | CCc1cc(C)cc(OC(=O)CNC(=O)c2ccccc2)c1 | 3.52
17 | O=C(CNC(=O)c1ccccc1)Oc1cccc(F)c1 | 3.01
18 | O=C(CNC(=O)c1ccccc1)Oc1cc([N+](=O)[O-])cc([N+](=O)[O-])c1 | 3.9
19 | NS(=O)(=O)c1ccc(OC(=O)CNC(=O)c2ccccc2)cc1 | 3.22
20 | O=C(CNC(=O)c1ccccc1)Oc1ccc(Cl)cc1 | 3.04
21 | O=C(CNC(=O)c1ccccc1)Oc1cccc(C(F)(F)F)c1 | 3.47
22 | COc1cc(OC)cc(OC(=O)CNC(=O)c2ccccc2)c1 | 3.6
23 | O=C(CNC(=O)c1ccccc1)Oc1cccc(I)c1 | 3.93
24 | COc1ccc(OC(=O)CNC(=O)c2ccccc2)cc1 | 2.87
25 | O=C(CNC(=O)c1ccccc1)Oc1ccc([N+](=O)[O-])cc1 | 3.8
26 | N#Cc1cccc(OC(=O)CNC(=O)c2ccccc2)c1 | 3.08
27 | Cc1cccc(OC(=O)CNC(=O)c2ccccc2)c1 | 3.26
28 | NC(=O)c1ccc(OC(=O)CNC(=O)c2ccccc2)cc1 | 3.47
29 | O=C(CNC(=O)c1ccccc1)Oc1cccc(Br)c1 | 3.64
